≈ marks a conversion by molar mass, not a printed value. Where a SMILES comes first, the peptide text is derived from it. Bridges are numbered along the chain shown (N, C = ends). [ ]: non-standard residue; d: D form. The star is where a group is joined. Benzoyl(3-Ph) = O=C(c1cccc(-c2ccccc2)c1)*; Benzoyl(4-Ph) = O=C(c1ccc(-c2ccccc2)cc1)*; X7 = N#Cc1ccc(-c2cc(C(=O)*)ccc2Cl)cc1; X11 = COc1cc(C(=O)*)cc(-c2ccccc2)c1; X15 = N#Cc1ccc(C(=O)*)cc1-c1ccccc1; X4 = O=C(c1ccnc(-c2ccc(Cl)cc2)c1)*; X5 = O=C(c1ccc(Cl)c(-c2ccccn2)c1)*; X9 = COc1ccc(-c2cc(C(=O)*)ccn2)cc1; 2Naphthoyl = O=C(c1ccc2ccccc2c1)*; X13 = COc1ccc(-c2ccccc2)cc1C(=O)*; X6 = CC[C@H](C)CCCCC(=O)*; Dab = NCC[C@H](N)C(=O)O; Dap = NC[C@H](N)C(=O)O
Legend:
[1] = Cytotoxicity against human RPTEC after 24 hrs by LDH assay; assay type: cell-based; settings: RPTEC cells, read-out: TC50
How it was run: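 Primary human renal proximal tubule epithelial cells in REGM (EGF, hydrocortisone, epinephrine, insulin, T3, transferrin, gentamycin/amphotericin-B, FBS). After 72 h of growth at 37 °C, 5% CO2, cells were exposed for 24 h to aqueous compound at 100, 67, 44, 30, 20 and 13 μM. LDH release into the supernatant was measured by kit and TC50 (μM) derived, with PMB and PMBN as controls.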

Escherichia coli = experiment: Antibacterial activity against polymyxin-sensitive Escherichia coli isolate 1 assessed as growth inhibition by broth microdilution method; assay type: functional
Klebsiella pneumoniae = experiment: Antibacterial activity against polymyxin-sensitive ESBL-positive Klebsiella pneumoniae clinical isolate 3700 assessed as growth inhibition by broth microdilution method; assay type: functional
Acinetobacter baumannii [2] = experiment: Antibacterial activity against polymyxin-sensitive Acinetobacter baumannii clinical isolate 3167 assessed as growth inhibition by broth microdilution method; assay type: functional
Acinetobacter baumannii [3] = experiment: Antibacterial activity against polymyxin-resistant Acinetobacter baumannii clinical isolate 1649 assessed as growth inhibition by broth microdilution method; assay type: functional
Acinetobacter baumannii [4] = experiment: Bactericidal activity against polymyxin-resistant Acinetobacter baumannii clinical isolate 1649; assay type: functional
Pseudomonas aeruginosa [5] = experiment: Antibacterial activity against polymyxin-sensitive Pseudomonas aeruginosa 1401 assessed as growth inhibition by broth microdilution method; assay type: functional
How it was run: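 CLSI broth microdilution MIC against P. aeruginosa 1401 (PA01) and 1402 (UC12120), the two strains used in the mouse thigh model.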

Pseudomonas aeruginosa [6] = experiment: Antibacterial activity against polymyxin-resistant Pseudomonas aeruginosa clinical isolate 1646 assessed as growth inhibition by broth microdilution method; assay type: functional
How it was run: (§1)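 Test strain PA-1646 is a P. aeruginosa isolate with a mutated PmrAB two-component system. The system is constitutively active, so the modified lipid A moiety is constantly expressed on the cell surface, giving a polymyxin-resistant phenotype.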

Pseudomonas aeruginosa [7] = experiment: Bactericidal activity against polymyxin-resistant Pseudomonas aeruginosa clinical isolate 1646; assay type: functional; how it was run: as §1

| Structure (SMILES) | CC50 at 24 h [1] | MIC (Escherichia coli) | MIC (Klebsiella pneumoniae) | MIC (Acinetobacter baumannii [2]) | MIC (Acinetobacter baumannii [3]) | MBC (Acinetobacter baumannii [4]) | MIC (Pseudomonas aeruginosa [5]) | MIC (Pseudomonas aeruginosa [6]) | MBC (Pseudomonas aeruginosa [7]) |
| --- | --- | --- | --- | --- | --- | --- | --- | --- | --- |
| CC(C)C[C@@H]1NC(=O)[C@@H](Cc2ccccc2)NC(=O)[C@H](CCN)NC(=O)[C@@H](NC(=O)[C@H](CN)NC(=O)[C@@H](NC(=O)[C@H](CCN)NC(=O)c2ccc(Cl)c(-c3ccc(C#N)cc3)c2)[C@@H](C)O)CCNC(=O)[C@H]([C@@H](C)O)NC(=O)[C@H](CCN)NC(=O)[C@H](CCN)NC1=O (X7-[Dab]T[Dap][Dab][Dab][dF]L[Dab][Dab]T; lactam 4-C) | 20 µM | 0.5 µg/mL | 0.5 µg/mL | 0.5 µg/mL | 4 µg/mL | 4 µg/mL (≈ 3.1 µM) | 1 µg/mL | 1 µg/mL | 4 µg/mL (≈ 3.1 µM) |
| COc1ccc(-c2cc(C(=O)N[C@@H](CCN)C(=O)N[C@H](C(=O)N[C@@H](CN)C(=O)N[C@H]3CCNC(=O)[C@H]([C@@H](C)O)NC(=O)[C@H](CCN)NC(=O)[C@H](CCN)NC(=O)[C@H](CC(C)C)NC(=O)[C@@H](Cc4ccccc4)NC(=O)[C@H](CCN)NC3=O)[C@@H](C)O)ccn2)cc1 (X9-[Dab]T[Dap][Dab][Dab][dF]L[Dab][Dab]T; lactam 4-C) | 78 µM | 0.25 µg/mL | 0.25 µg/mL | 0.25 µg/mL | 2 µg/mL | 2 µg/mL (≈ 1.59 µM) | 0.5 µg/mL | 2 µg/mL | 8 µg/mL (≈ 6.35 µM) |
| COc1cc(C(=O)N[C@@H](CCN)C(=O)N[C@H](C(=O)N[C@@H](CN)C(=O)N[C@H]2CCNC(=O)[C@H]([C@@H](C)O)NC(=O)[C@H](CCN)NC(=O)[C@H](CCN)NC(=O)[C@H](CC(C)C)NC(=O)[C@@H](Cc3ccccc3)NC(=O)[C@H](CCN)NC2=O)[C@@H](C)O)cc(-c2ccccc2)c1 (X11-[Dab]T[Dap][Dab][Dab][dF]L[Dab][Dab]T; lactam 4-C) | 26 µM | 0.25 µg/mL | 0.25 µg/mL | 0.25 µg/mL | 4 µg/mL | 8 µg/mL (≈ 6.35 µM) | 0.5 µg/mL | 2 µg/mL | 4 µg/mL (≈ 3.18 µM) |
| CC(C)C[C@@H]1NC(=O)[C@@H](Cc2ccccc2)NC(=O)[C@H](CCN)NC(=O)[C@@H](NC(=O)[C@H](CN)NC(=O)[C@@H](NC(=O)[C@H](CCN)NC(=O)c2ccc3ccccc3c2)[C@@H](C)O)CCNC(=O)[C@H]([C@@H](C)O)NC(=O)[C@H](CCN)NC(=O)[C@H](CCN)NC1=O (2Naphthoyl-[Dab]T[Dap][Dab][Dab][dF]L[Dab][Dab]T; lactam 4-C) | 51 µM | 0.125 µg/mL | 0.125 µg/mL | 0.25 µg/mL | 2 µg/mL | 2 µg/mL (≈ 1.66 µM) | 0.5 µg/mL | 4 µg/mL | 16 µg/mL (≈ 13.3 µM) |
| CC(C)C[C@@H]1NC(=O)[C@@H](Cc2ccccc2)NC(=O)[C@H](CCN)NC(=O)[C@@H](NC(=O)[C@H](CN)NC(=O)[C@@H](NC(=O)[C@H](CCN)NC(=O)c2ccc(Cl)c(-c3ccccn3)c2)[C@@H](C)O)CCNC(=O)[C@H]([C@@H](C)O)NC(=O)[C@H](CCN)NC(=O)[C@H](CCN)NC1=O (X5-[Dab]T[Dap][Dab][Dab][dF]L[Dab][Dab]T; lactam 4-C) | 72 µM | 0.25 µg/mL | 0.25 µg/mL | 0.25 µg/mL | 4 µg/mL | 4 µg/mL (≈ 3.16 µM) | 1 µg/mL | 4 µg/mL | 16 µg/mL (≈ 12.6 µM) |
| CC(C)C[C@@H]1NC(=O)[C@@H](Cc2ccccc2)NC(=O)[C@H](CCN)NC(=O)[C@@H](NC(=O)[C@H](CN)NC(=O)[C@@H](NC(=O)[C@H](CCN)NC(=O)c2ccnc(-c3ccc(Cl)cc3)c2)[C@@H](C)O)CCNC(=O)[C@H]([C@@H](C)O)NC(=O)[C@H](CCN)NC(=O)[C@H](CCN)NC1=O (X4-[Dab]T[Dap][Dab][Dab][dF]L[Dab][Dab]T; lactam 4-C) | 30 µM | 0.25 µg/mL | 0.25 µg/mL | 0.25 µg/mL | 1 µg/mL | 1 µg/mL (≈ 0.791 µM) | 0.5 µg/mL | 1 µg/mL | 1 µg/mL (≈ 0.791 µM) |
| CC(C)C[C@@H]1NC(=O)[C@@H](Cc2ccccc2)NC(=O)[C@H](CCN)NC(=O)[C@@H](NC(=O)[C@H](CN)NC(=O)[C@@H](NC(=O)[C@H](CCN)NC(=O)c2ccc(-c3ccccc3)cc2)[C@@H](C)O)CCNC(=O)[C@H]([C@@H](C)O)NC(=O)[C@H](CCN)NC(=O)[C@H](CCN)NC1=O ({Benzoyl(4-Ph)}-[Dab]T[Dap][Dab][Dab][dF]L[Dab][Dab]T; lactam 4-C) | 28 µM | 0.25 µg/mL | 0.25 µg/mL | 0.25 µg/mL | 1 µg/mL | 1 µg/mL (≈ 0.813 µM) | 0.5 µg/mL | 0.5 µg/mL | 1 µg/mL (≈ 0.813 µM) |
| CC(C)C[C@@H]1NC(=O)[C@@H](Cc2ccccc2)NC(=O)[C@H](CCN)NC(=O)[C@@H](NC(=O)[C@H](CN)NC(=O)[C@@H](NC(=O)[C@H](CCN)NC(=O)c2cccc(-c3ccccc3)c2)[C@@H](C)O)CCNC(=O)[C@H]([C@@H](C)O)NC(=O)[C@H](CCN)NC(=O)[C@H](CCN)NC1=O ({Benzoyl(3-Ph)}-[Dab]T[Dap][Dab][Dab][dF]L[Dab][Dab]T; lactam 4-C) | 21 µM | 0.25 µg/mL | 0.5 µg/mL | 0.25 µg/mL | 2 µg/mL | 2 µg/mL (≈ 1.63 µM) | 0.5 µg/mL | 1 µg/mL | 2 µg/mL (≈ 1.63 µM) |
| CC(C)C[C@@H]1NC(=O)[C@@H](Cc2ccccc2)NC(=O)[C@H](CCN)NC(=O)[C@@H](NC(=O)[C@H](CN)NC(=O)[C@@H](NC(=O)[C@H](CCN)NC(=O)c2ccc(C#N)c(-c3ccccc3)c2)[C@@H](C)O)CCNC(=O)[C@H]([C@@H](C)O)NC(=O)[C@H](CCN)NC(=O)[C@H](CCN)NC1=O (X15-[Dab]T[Dap][Dab][Dab][dF]L[Dab][Dab]T; lactam 4-C) | 39 µM | 0.125 µg/mL | 0.25 µg/mL | 0.25 µg/mL | 0.5 µg/mL | 0.5 µg/mL (≈ 0.399 µM) | 0.25 µg/mL | 2 µg/mL | 4 µg/mL (≈ 3.19 µM) |
| CC[C@H](C)CCCCC(=O)N[C@@H](CCN)C(=O)N[C@H](C(=O)N[C@@H](CCN)C(=O)N[C@H]1CCNC(=O)[C@H]([C@@H](C)O)NC(=O)[C@H](CCN)NC(=O)[C@H](CCN)NC(=O)[C@H](CC(C)C)NC(=O)[C@@H](Cc2ccccc2)NC(=O)[C@H](CCN)NC1=O)[C@@H](C)O (X6-[Dab]T[Dab][Dab][Dab][dF]L[Dab][Dab]T; lactam 4-C) | 27 µM | 0.125 µg/mL | 0.5 µg/mL | 0.25 µg/mL | 4 µg/mL | 4 µg/mL (≈ 3.32 µM) | 0.5 µg/mL | 4 µg/mL | 16 µg/mL (≈ 13.3 µM) |
| COc1ccc(-c2ccccc2)cc1C(=O)N[C@@H](CCN)C(=O)N[C@H](C(=O)N[C@@H](CN)C(=O)N[C@H]1CCNC(=O)[C@H]([C@@H](C)O)NC(=O)[C@H](CCN)NC(=O)[C@H](CCN)NC(=O)[C@H](CC(C)C)NC(=O)[C@@H](Cc2ccccc2)NC(=O)[C@H](CCN)NC1=O)[C@@H](C)O (X13-[Dab]T[Dap][Dab][Dab][dF]L[Dab][Dab]T; lactam 4-C) | 19 µM | 0.5 µg/mL | 0.25 µg/mL | 0.25 µg/mL | 4 µg/mL | 4 µg/mL (≈ 3.18 µM) | 0.5 µg/mL | 2 µg/mL | 2 µg/mL (≈ 1.59 µM) |

— ChEMBL document CHEMBL2396592, “Discovery of Dap-3 polymyxin analogues for the treatment of multidrug-resistant Gram-negative nosocomial infections” (J Med Chem, 2013)
